Laboratory results: ChEMBL document CHEMBL1914304 (J Med Chem, 2011)
One block for each molecule: values may come before it.

Tests used:
[1] = test system: HEK293; assay: Cytotoxicity against human HEK293 cells after 72 hrs by luminescence assay; format: cell-based; settings: hek293, 72 h
[2] = test system: Raji; assay: Cytotoxicity against human Raji cells after 72 hrs by luminescence assay; format: cell-based
[3] = test system: HepG2; assay: Cytotoxicity against human HepG2 cells after 72 hrs by luminescence assay; format: cell-based; settings: hepg2, 72 h
[4] = test system: BJ; assay: Cytotoxicity against human BJ cells after 72 hrs by luminescence assay; format: cell-based
[5] = Selectivity ratio of EC50 for human HepG2 cells to EC50 for Plasmodium falciparum
[6] = biological target: T1, Sodium channel protein type 5 subunit alpha (Homo sapiens, UniProt Q14524); assay: Inhibition of human cloned Nav1.5 channel expressed in chinese hamster CHO cells assessed as tonic inhibition after 5 mins by patch clamp assay; format: cell-based
[7] = biological target: T1, Sodium channel protein type 5 subunit alpha; assay: Inhibition of human cloned Nav1.5 channel expressed in chinese hamster CHO cells assessed as phasic inhibition after 5 mins by patch clamp assay; format: cell-based
[8] = biological target: Sulfonylurea receptor 2, Kir6.2 (Homo sapiens, UniProt O60706+Q14654); assay: Inhibition of human kir6.2/SUR2A ion channel coexpressed in human HEK293 cells after 5 mins by patch clamp assay; format: cell-based
How it was run: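 Human KCNJ11 (Kir6.2) and SUR2A were co-expressed in HEK293 cells to give the ATP-sensitive current IKATP. The assay was run at room temperature by automated parallel patch clamp, with dose-response at 0.2, 0.6, 1.6 and 5 µM. Exposure was 5 min per concentration, with each concentration in two cells (n ≥ 2).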

[9] = test system: Plasma; assay: Metabolic stability in mouse plasma over 24 hrs; format: ADME, cell-free
[10] = Chemical stability in simulated gastric fluid at pH 2 over 24 hrs; format: physicochemical; settings: simulated gi fluid, pH 2, 24 h
[11] = Chemical stability in simulated gastric fluid at pH 5 over 24 hrs; format: physicochemical; settings: simulated gi fluid, pH 5, 24 h
[12] = Solubility of the compound in phosphate buffered saline by UV spectrophotometry; format: physicochemical
[13] = biological target: Voltage-gated inwardly rectifying potassium channel KCNH2 (Homo sapiens, UniProt Q12809); assay: Inhibition of human cloned ERG channel expressed in chinese hamster CHO cells after 5 mins by patch clamp assay; format: cell-based
[14] = test system: Plasmodium falciparum; assay: Antimalarial activity against erythrocytic stage of chloroquine-sensitive Plasmodium falciparum 3D7 after 72 hrs by spectrophotometry; format: functional, organism-based; settings: 3D7, 72 h
[15] = test system: Plasmodium falciparum; assay: Antimalarial activity against erythrocytic stage of chloroquine-resistant Plasmodium falciparum K1 after 72 hrs by spectrophotometry; format: functional, organism-based; settings: K1, 72 h
[16] = test system: hERG; assay: Therapeutic index, ratio of IC50 for human ERG expressed in CHO cells to EC50 for chloroquine-resistant Plasmodium falciparum K1; format: cell-based; settings: hamster, CHO cells expressing human ERG; read-out: Ratio IC50/EC50

T1 sequence (Q14524 whole entry): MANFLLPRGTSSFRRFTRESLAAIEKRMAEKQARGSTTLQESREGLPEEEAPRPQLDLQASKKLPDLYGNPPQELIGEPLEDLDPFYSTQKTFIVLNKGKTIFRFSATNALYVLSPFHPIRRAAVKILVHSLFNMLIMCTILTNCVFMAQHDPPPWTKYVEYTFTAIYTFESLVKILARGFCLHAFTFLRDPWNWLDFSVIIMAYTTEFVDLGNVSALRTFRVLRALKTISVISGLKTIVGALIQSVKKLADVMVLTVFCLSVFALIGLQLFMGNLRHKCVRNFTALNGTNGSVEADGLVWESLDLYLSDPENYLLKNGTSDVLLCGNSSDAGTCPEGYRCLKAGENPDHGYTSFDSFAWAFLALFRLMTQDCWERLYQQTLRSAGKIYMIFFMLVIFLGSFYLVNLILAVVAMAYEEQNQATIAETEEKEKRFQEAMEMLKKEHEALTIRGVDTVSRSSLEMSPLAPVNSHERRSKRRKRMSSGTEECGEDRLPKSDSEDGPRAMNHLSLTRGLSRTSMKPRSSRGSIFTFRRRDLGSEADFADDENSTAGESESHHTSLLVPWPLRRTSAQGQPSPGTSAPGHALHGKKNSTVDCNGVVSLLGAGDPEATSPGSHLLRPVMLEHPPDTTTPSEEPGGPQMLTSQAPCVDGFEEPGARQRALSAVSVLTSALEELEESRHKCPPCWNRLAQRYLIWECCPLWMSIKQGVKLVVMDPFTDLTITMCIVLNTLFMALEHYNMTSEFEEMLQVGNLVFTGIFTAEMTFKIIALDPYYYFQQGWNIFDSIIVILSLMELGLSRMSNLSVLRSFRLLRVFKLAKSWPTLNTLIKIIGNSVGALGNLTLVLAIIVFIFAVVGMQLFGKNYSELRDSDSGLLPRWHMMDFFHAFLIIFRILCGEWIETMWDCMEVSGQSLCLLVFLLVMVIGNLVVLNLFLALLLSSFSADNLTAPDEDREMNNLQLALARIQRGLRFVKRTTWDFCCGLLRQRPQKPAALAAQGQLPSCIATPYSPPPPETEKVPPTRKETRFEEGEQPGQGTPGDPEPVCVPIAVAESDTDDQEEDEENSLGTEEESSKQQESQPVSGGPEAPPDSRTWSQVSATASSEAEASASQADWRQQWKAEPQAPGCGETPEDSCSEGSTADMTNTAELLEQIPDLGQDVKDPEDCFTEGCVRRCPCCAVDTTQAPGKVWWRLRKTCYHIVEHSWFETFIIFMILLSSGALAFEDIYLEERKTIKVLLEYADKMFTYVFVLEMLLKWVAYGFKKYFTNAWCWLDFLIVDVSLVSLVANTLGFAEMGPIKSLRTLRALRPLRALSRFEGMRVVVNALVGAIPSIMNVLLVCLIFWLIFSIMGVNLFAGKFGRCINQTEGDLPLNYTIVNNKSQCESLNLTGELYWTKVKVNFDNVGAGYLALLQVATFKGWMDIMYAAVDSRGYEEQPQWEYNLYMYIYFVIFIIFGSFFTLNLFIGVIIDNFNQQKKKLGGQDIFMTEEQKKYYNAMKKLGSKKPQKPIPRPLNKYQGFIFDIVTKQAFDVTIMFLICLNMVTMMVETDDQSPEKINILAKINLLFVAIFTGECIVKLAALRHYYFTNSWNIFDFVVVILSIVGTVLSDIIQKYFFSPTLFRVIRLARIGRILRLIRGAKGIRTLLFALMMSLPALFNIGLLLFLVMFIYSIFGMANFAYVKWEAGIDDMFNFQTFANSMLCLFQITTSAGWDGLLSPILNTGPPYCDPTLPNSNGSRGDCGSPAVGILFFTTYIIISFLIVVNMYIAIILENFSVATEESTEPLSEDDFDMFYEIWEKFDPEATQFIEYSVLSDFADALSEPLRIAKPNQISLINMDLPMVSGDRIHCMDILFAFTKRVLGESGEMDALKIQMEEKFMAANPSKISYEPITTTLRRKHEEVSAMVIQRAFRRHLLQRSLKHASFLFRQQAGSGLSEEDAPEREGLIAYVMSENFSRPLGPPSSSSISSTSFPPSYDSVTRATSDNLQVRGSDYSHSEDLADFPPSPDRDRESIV
Sequence of Sulfonylurea receptor 2, Kir6.2 (Q14654 whole entry): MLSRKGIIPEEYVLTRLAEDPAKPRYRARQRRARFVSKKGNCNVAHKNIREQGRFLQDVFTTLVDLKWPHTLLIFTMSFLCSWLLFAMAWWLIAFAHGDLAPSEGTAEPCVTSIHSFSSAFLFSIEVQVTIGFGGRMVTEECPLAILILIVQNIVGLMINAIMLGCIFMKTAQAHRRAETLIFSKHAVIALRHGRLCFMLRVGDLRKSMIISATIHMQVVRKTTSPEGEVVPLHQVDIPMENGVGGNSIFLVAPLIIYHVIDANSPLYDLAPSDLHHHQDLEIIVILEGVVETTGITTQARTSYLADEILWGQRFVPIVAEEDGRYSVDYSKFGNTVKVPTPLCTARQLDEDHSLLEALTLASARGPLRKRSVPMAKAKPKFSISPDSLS
Sequence of Sulfonylurea receptor 2, Kir6.2 (O60706 whole entry): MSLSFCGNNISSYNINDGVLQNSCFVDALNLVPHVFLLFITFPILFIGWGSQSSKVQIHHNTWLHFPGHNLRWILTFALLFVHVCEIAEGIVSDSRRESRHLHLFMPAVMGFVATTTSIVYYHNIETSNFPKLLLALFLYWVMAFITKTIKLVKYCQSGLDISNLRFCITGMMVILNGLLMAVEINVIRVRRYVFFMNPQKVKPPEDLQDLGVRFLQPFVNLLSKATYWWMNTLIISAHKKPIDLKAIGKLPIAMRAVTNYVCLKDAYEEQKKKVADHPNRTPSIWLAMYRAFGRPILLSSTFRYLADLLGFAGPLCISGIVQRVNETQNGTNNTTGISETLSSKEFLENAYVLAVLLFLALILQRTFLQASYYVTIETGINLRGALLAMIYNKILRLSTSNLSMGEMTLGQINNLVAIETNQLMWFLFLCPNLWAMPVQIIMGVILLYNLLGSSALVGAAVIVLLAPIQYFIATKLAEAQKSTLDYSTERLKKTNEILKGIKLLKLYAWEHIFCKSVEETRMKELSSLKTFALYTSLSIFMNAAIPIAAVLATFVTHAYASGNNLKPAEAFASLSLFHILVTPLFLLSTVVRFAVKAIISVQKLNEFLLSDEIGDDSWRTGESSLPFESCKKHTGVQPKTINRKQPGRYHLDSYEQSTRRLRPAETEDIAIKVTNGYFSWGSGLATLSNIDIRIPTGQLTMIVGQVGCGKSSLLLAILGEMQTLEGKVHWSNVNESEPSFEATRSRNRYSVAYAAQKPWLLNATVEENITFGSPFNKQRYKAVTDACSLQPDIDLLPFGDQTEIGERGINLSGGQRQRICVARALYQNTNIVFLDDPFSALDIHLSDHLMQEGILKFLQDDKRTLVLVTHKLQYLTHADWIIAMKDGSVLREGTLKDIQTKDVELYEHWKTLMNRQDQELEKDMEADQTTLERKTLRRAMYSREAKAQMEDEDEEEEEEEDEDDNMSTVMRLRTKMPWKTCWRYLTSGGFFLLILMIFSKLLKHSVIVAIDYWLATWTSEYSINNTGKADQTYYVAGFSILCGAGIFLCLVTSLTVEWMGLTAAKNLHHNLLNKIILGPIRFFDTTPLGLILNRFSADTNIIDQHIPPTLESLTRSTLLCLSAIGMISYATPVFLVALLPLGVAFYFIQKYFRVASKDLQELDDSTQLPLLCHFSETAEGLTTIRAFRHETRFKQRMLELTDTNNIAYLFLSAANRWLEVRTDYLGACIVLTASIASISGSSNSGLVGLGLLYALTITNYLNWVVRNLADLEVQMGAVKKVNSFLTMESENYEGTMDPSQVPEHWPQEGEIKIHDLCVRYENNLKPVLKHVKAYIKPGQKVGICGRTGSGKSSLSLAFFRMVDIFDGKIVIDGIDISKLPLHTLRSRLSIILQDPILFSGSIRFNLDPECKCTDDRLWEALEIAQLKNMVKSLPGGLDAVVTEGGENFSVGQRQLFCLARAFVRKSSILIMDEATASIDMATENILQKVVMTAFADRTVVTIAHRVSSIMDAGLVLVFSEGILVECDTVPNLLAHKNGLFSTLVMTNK
Sequence of Voltage-gated inwardly rectifying potassium channel KCNH2 (Q12809 whole entry): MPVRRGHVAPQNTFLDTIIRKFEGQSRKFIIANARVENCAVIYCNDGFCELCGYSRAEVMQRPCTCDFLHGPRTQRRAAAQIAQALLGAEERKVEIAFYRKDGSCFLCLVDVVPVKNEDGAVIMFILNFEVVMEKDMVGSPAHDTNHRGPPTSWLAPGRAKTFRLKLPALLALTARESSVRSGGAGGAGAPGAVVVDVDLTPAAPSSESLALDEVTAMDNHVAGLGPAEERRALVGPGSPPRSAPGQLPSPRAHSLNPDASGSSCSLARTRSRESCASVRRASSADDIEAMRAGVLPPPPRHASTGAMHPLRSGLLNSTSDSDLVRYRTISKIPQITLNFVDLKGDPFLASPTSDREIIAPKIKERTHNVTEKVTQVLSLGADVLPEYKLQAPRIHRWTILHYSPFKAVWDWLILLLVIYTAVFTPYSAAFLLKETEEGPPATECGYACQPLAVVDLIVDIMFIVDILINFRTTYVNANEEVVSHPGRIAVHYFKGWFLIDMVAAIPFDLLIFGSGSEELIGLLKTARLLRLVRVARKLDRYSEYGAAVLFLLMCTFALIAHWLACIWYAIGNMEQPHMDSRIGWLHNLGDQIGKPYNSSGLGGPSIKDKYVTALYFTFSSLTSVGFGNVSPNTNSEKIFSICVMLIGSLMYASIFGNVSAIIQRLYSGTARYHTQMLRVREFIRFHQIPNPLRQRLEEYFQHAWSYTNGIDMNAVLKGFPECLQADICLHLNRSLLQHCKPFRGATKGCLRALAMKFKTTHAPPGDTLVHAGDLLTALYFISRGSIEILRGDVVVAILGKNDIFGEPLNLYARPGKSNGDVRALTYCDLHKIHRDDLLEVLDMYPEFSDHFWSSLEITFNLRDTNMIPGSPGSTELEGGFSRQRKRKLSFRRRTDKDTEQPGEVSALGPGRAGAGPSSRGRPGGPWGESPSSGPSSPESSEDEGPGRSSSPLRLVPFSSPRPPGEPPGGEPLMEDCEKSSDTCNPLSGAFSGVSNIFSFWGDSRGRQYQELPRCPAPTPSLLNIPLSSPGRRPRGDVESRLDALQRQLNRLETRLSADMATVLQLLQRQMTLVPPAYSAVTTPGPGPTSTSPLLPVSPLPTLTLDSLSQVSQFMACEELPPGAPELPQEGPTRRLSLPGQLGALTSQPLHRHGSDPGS

SMILES: CC(C)(C)NCC(O)COc1ccccc1C(=O)CCc1ccccc1.Cl (racemic)
Activity [1]: Non-toxic
Activity [2]: Non-toxic
Activity [3]: Non-toxic
Activity [4]: Non-toxic
selectivity ratio [5]: > 10

SMILES: Cl.O=C(CCc1ccccc1)c1ccccc1OCC1CO1 (racemic)
Activity [1]: Non-toxic
Activity [2]: Non-toxic
Activity [3]: Non-toxic
Activity [4]: Non-toxic
selectivity ratio [5]: > 10

SMILES: Cl.O=C(CCc1ccccc1)c1cc(F)ccc1OCC1CO1 (racemic)
Activity [1]: Non-toxic
Activity [2]: Non-toxic
Activity [3]: Non-toxic
Activity [4]: Non-toxic
selectivity ratio [5]: > 10

SMILES: Cl.O=C(CCc1ccc(F)cc1)c1ccccc1OCC1CO1 (racemic)
Activity [1]: Non-toxic
Activity [2]: Non-toxic
Activity [3]: Non-toxic
Activity [4]: Non-toxic
selectivity ratio [5]: > 10

SMILES: Cl.O=C(CCc1ccc(F)cc1)c1cc(F)ccc1OCC1CO1 (racemic)
Activity [1]: Non-toxic
Activity [2]: Non-toxic
Activity [3]: Non-toxic
Activity [4]: Non-toxic
selectivity ratio [5]: > 10

SMILES: Cl.O=C(CCc1ccccc1)c1ccccc1OCC(O)CNCc1ccccc1 (racemic)
Activity [1]: Non-toxic
Activity [2]: Non-toxic
Activity [3]: Non-toxic
Activity [4]: Non-toxic
selectivity ratio [5]: > 10

SMILES: Cl.O=C(CCc1ccccc1)c1ccccc1OCC(O)CN(Cc1ccccc1)c1ccccc1 (racemic)
Activity [1]: Non-toxic
Activity [2]: Non-toxic
Activity [3]: Non-toxic
Activity [4]: Non-toxic
selectivity ratio [5]: > 10

SMILES: Cc1cccc(N(CC(O)COc2ccccc2C(=O)CCc2ccccc2)c2ccccc2)c1.Cl (racemic)
Activity [1]: Non-toxic
Activity [2]: Non-toxic
Activity [3]: Non-toxic
Activity [4]: Non-toxic
selectivity ratio [5]: > 10

SMILES: CN(CCc1ccccc1)CC(O)COc1ccccc1C(=O)CCc1ccccc1.Cl (racemic)
Activity [1]: Non-toxic
Activity [2]: Non-toxic
Activity [3]: Non-toxic
Activity [4]: Non-toxic
selectivity ratio [5]: > 10

IC50 [8]: > 5 µM
Stability [9]: Stable
Stability [10]: Stable
Stability [11]: Stable
solubility [12]: 7.27 µM
SMILES: Cl.O=C(CCc1ccccc1)c1ccccc1OCC(O)CN1CCC(c2ccccc2)CC1 (racemic)
Activity [1]: Non-toxic
Activity [2]: Non-toxic
Activity [3]: Non-toxic
Activity [4]: Non-toxic
IC50 [6]: > 5 µM
IC50 [7]: > 5 µM

SMILES: Cc1ccc(N2CCN(CC(O)COc3ccccc3C(=O)CCc3ccccc3)CC2)cc1.Cl (racemic)
Activity [1]: Non-toxic
Activity [2]: Non-toxic
Activity [3]: Non-toxic
Activity [4]: Non-toxic
IC50 [13]: 4.31 µM
IC50 [6]: > 5 µM
IC50 [7]: > 5 µM
IC50 [8]: > 5 µM

SMILES: Cl.O=C(CCc1ccccc1)c1ccccc1OCC(O)CN1CCN(C(c2ccccc2)c2ccccc2)CC1 (racemic)
EC50 [14]: 0.06 µM
EC50 [15]: 0.1 µM
Activity [1]: Non-toxic
Activity [2]: Non-toxic
Activity [3]: Non-toxic
Activity [4]: Non-toxic
selectivity ratio [5]: > 10
IC50 [13]: 2.6 µM
selectivity ratio [16]: 26
Stability [9]: Stable
Stability [10]: Stable
Stability [11]: Stable
solubility [12]: 0.2 µM

SMILES: Cl.O=C(CCc1ccc(F)cc1)c1ccccc1OCC(O)CN1CCN(C(c2ccccc2)c2ccccc2)CC1 (racemic)
EC50 [14]: < 0.1 µM
EC50 [15]: < 0.1 µM
Activity [1]: Non-toxic
Activity [2]: Non-toxic
Activity [3]: Non-toxic
Activity [4]: Non-toxic
selectivity ratio [5]: > 10

IC50 [8]: > 5 µM
Stability [9]: Stable
Stability [10]: Stable
Stability [11]: Stable
solubility [12]: 0.11 µM
SMILES: Cl.O=C(CCc1ccccc1)c1cc(F)ccc1OCC(O)CN1CCN(C(c2ccccc2)c2ccccc2)CC1 (racemic)
Activity [1]: Non-toxic
Activity [2]: Non-toxic
Activity [3]: Non-toxic
Activity [4]: Non-toxic
IC50 [6]: > 5 µM
IC50 [7]: > 5 µM
